Source: PubChem
An excerpt weighted towards active compounds, which were near 1.3% of everything screened.
Efflux pump inh: blocks antifungal efflux pumps in multiplex yeast assay | S. cerevisiae Candida pump triplex, Nile Red efflux | inhibition, % at 10 µM | 330,000 tested, 0.44% active | AID 485275;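 active means plate passing quality check with inhibition over a set limit, or well fluorescence over plate mean plus 4 SD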;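 further: Nile Red retained in pooled yeast measured as flow cytometry median fluorescence; 0% = buffer negative control and 100% = Enniatin B positive control; higher means more Nile Red kept so more efflux inhibition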
MT1-MMP act inh: inhibitors of human MT1-MMP activation | P50281 | HT1080 RFP-PRO-GFP cells, GFP/RFP ratio fluorescence, overnight; percent of plate control window, DMSO zero | GFP/RFP ratio change, % at 20 µM | 360,000 tested, 0.061% active | AID 651647;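 active means GFP/RFP ratio change of at least 30% with cell ATP level not reduced by more than half and red fluorescence within 50% of control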
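Assay system: HT1080 RFP-PRO-GFP cells. Benchmarks: DMSO vehicle wells and RFP-L50D-GFP reporter cell wells. Times: overnight cell settling, then overnight compound exposure, 37 °C, 5% CO2. Compound: 20 µM single dose, 1% DMSO. Read-out basis: GFP/RFP fluorescence ratio.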
sPLA2-III inh: Inhibits HGIII-sPLA2 liposome hydrolysis, primary screen. QFRET BODIPY PC-A2 liposome hydrolysis, fluorescence. AID 743126. inhibition, % at 12.2 µM. 370,000 tested, 0.56% active;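 active means inhibition above mean plus 3 SD of compounds lying within the high and low control bounds, cut at about 19% in these data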;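 further: 0% = median of test compound wells and 100% = no enzyme DMSO wells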
Target sequence (Q9NZ20 whole entry, looked up): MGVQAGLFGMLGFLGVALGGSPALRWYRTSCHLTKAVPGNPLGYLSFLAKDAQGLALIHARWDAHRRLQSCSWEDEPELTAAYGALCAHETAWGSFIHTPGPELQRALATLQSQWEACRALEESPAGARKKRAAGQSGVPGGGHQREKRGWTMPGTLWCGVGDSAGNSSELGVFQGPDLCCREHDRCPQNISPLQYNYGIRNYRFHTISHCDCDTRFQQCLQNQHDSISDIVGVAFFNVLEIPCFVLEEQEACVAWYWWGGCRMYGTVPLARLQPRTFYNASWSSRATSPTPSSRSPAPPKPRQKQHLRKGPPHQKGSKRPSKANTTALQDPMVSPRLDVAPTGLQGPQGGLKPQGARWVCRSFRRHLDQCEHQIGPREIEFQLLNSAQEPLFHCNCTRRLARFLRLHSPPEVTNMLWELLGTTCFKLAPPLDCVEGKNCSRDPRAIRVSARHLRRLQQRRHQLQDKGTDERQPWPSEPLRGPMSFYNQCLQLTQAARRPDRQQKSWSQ
TAG inh: inhibitors of triacylglycerol accumulation; 230,000 tested, 0.66% active; H9c2 cells, Nile Red lipid (TAG) fluorescence; cells loaded with 200 µM oleic acid; inhibition, % at 12.5 µM; AID 651582;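 active means pattern-corrected inhibition of lipid staining of at least 50% with the nuclear-stain viability signal not falling by more than 50%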;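 further: 0% = DMSO wells and 100% = triacsin C control wells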
hGIII sPLA2 conf: human GIII-sPLA2 inhibition, confirmation. shares compounds with sPLA2-III inh. recombinant hGIII-sPLA2, BODIPY PC-A2 QFRET fluorescence. inhibition, % at 12.2 µM. 2,000 tested, 34% active. AID 743280;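 active means mean inhibition across triplicates above the hit cutoff set in the earlier primary screen, cut at about 19% in these data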;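 further: 0% = enzyme with DMSO and 100% = DMSO wells lacking enzyme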
535nm interf: optically interferes with 535nm fluorescence in sPLA2 counter-screen; BODIPY FL product fluorescence interference, QFRET; AID 743282; inhibition, % at 12.2 µM; 2,000 tested, 8.5% active; shares compounds with sPLA2-III inh;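 active means average inhibition above the solvent-only control mean plus 3 SD, cut at about 6% in these data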;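 further: 0% = DMSO with substrate plus product and 100% = DMSO with substrate alone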
BODIPY interf DR: interferes with 535nm fluorescence in dose response counter-screen; shares compounds with sPLA2-III inh; BODIPY FL product fluorescence interference, cell-free; IC50, µM; 240 tested, under 10 active; AID 743455;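 active means IC50 at or below 10 µM; inactive means IC50 above 10 µM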
* = called active by the depositor; . = not tested or not shown.

SMILES | Efflux pump inh | MT1-MMP act inh | sPLA2-III inh | TAG inh | hGIII sPLA2 conf | 535nm interf | others
Cc1ccc(CNC(=O)C2CCC(=O)N(C3CCCC3)C2)c(F)c1F (configuration not stated) | 0 | 1 | 6 | . | . | .
O=C(O)c1ccccc1C(=O)Nc1ccc(Oc2ccccc2)cc1 | 0 | 0 | 8 | 1 | . | .
CCN=c1scc(C)n1/N=C/c1cc(Br)c(O)c(Br)c1 | 0 | 3 | 22* | 6 | 21* | 1
Cc1cc(C(=O)NCC(=O)OCC(=O)N(C(C)C)C(C)C)ccc1[N+](=O)[O-] | 0 | 7 | 21* | . | 1 | -9
COc1cccc(C(=O)NCCCNC(=O)c2ccco2)c1 | 0 | 0 | 22* | . | 1 | -8
CC(=O)c1ccc2c3c(ccc([N+](=O)[O-])c13)CC2 | . | 0 | 8 | -10 | . | .
O=C(Cn1ncc(Cl)c(Cl)c1=O)c1ccc2c(c1)OCCO2 | 0 | 2 | 0 | 4 | . | .
CC(N)c1csc(Nc2ccc(C(=O)c3ccccc3)cc2)n1 (configuration not stated) | . | -5 | 20* | 12 | 12 | -18
COc1ccc(CN(C(=O)c2cc(=O)c3ccccc3o2)C2CCS(=O)(=O)C2)cc1OC (configuration not stated) | 0 | 1 | 0 | . | . | .
CNc1nc(-c2ccccc2)nc(-c2ccccc2)c1C#N | 0 | 4 | 20* | . | -4 | -5
COc1ccc(N2C(=O)c3ccccc3NC(=O)C2C(=O)NCC(C)C)cc1 (configuration not stated) | . | 3 | 7 | . | . | .
OC(CCN1CCC2CCC(C2)C1)c1ccc(Br)cc1 (configuration not stated) | . | 1 | 20* | 6 | 5 | -17
CC(=O)Nc1ccc(-c2csc(N/N=C(/C)c3ccccc3)n2)cc1 | 0 | 4 | 6 | 12 | . | .
Oc1ccccc1/C=N/Nc1nccnc1Cl | 0 | -5 | 24* | -22 | 2 | 8.6*
S=c1[nH]nc(COc2ccccc2)n1-c1ccc(Cl)cc1 | . | 0 | 22* | 0 | 33* | -1 | BODIPY interf DR=>122
COc1ccc(-c2nc3ccccc3c(=O)n2CCCn2ccnc2)cc1 | 0 | -12 | -5 | 2 | . | .
O=C(NNC(=S)Nc1ccccc1)NNC(=S)Nc1ccccc1 | 0 | 2 | 34* | 8 | 29* | 0 | BODIPY interf DR=>122
CN(C)c1ccc(CC(=O)N2CCCCC2c2cc(C(=O)Nc3cccc(C#N)c3)no2)cc1 (configuration not stated) | . | -4 | 12 | 5 | . | .
CC1CCN(CCC(=O)NN)CC1 | 0 | 1 | 3 | 12 | . | .
CCCCCOc1ccc(Br)cc1CSC(=N)N | . | -28 | 29* | . | 21* | -29
CCOC(=O)NN1C(=O)c2ccccc2NC1c1ccc(OC)cc1 (configuration not stated) | 0 | 2 | 21* | . | 4 | -6
COc1ccc(C(=O)N/N=C/c2cc3ccccc3[nH]c2=S)cc1 | 0 | -1 | 44* | -49 | 35* | 10*
NC(=O)c1ccc(N=Nc2c(-c3ccccc3)[nH]n(-c3ccccc3)c2=O)cc1 | 0 | . | -3 | . | . | .
Nn1c(SCC(=O)Nc2cccc3ccccc23)nnc1-c1n[nH]c2c1CCC2 | . | . | -6 | . | . | .
O=C(NCc1ccco1)c1cnc2n(c1=O)CCS2 | 0 | -1 | 1 | . | . | .
SMILES | Efflux pump inh | MT1-MMP act inh | sPLA2-III inh | TAG inh | hGIII sPLA2 conf | 535nm interf | others
CCOc1ccc(/C=N/NC(=O)c2nnn(-c3nonc3N)c2-c2ccc(OCC)cc2)cc1 | 0 | 0 | -2 | . | . | .
COc1cccc(C(=O)Oc2cc3c4c(c2)C(C)=CC(C)(C)N4C(=O)C3=O)c1 | 0 | -17 | 32* | . | 53* | 3 | BODIPY interf DR=>122
Cc1ccc(-c2cc(-c3nnc(SCC(=O)Nc4ccccc4-c4ccccc4)n3N)[nH]n2)cc1 | . | . | -30 | . | . | .
Cc1cc2c(cc1C)N(C(=O)CSc1nncn1C)C(C)(C)c1ssc(=S)c1-2 | 0 | 4 | 34* | . | 12 | -23
COc1ccc(-c2n[nH]c(=S)nc2-c2ccc(OC)cc2)cc1 | 0 | 2 | 19* | . | 26* | 5
S=C(SCc1nc(-c2ccc(Cl)cc2)no1)N1CCSCC1 | . | . | 3 | . | . | .
[C-]#[N+][C@]12C(=O)[C@H](C=C(Cl)[C@@]1(C)C=C)C(C)(C)[C@H]1C(=O)N(C)c3cccc2c31 | . | . | 31* | . | 21* | -13
COc1ccc(Br)cc1CSC(=N)N | 0 | -3 | 33* | 1 | 18 | -5
CCOC(=O)NN1C(=O)c2ccccc2NC1c1ccccc1 (configuration not stated) | 0 | 1 | 30* | . | 1 | -7
CCCCC(=O)NC(c1ccc(N(C)C)cc1)c1ccc2cccnc2c1O (configuration not stated) | 0 | 13 | 38* | 55 | 26* | -7
CN(C)c1ccc(N=Nc2ccccc2C(=O)OCC(=O)NC2CCCC2)cc1 | 0 | 3 | 20* | . | 24* | -11
CCCCC(=O)Oc1c(S(=O)(=O)c2ccccc2)c(C)nn1C(C)(C)C | 1 | -1 | -1 | . | . | .
CCNS(=O)(=O)c1ccc(OC)c(C)c1 | 0 | 4 | 6 | . | . | .
CC(C)Oc1ccc(CCC(=O)NNC(=S)Nc2ccccc2)cc1 | 0 | 5 | 17 | 4 | . | .
O=C(NCCCN1CCCC1=O)c1cccc(S(=O)(=O)N2CCN(c3ccccc3)CC2)c1 | 0 | 0 | 2 | -2 | . | .
COC(=O)C1CCN(C(=O)CC(NC(=O)C(F)(F)F)c2cccs2)CC1 (configuration not stated) | 0 | -4 | 7 | . | . | .
COc1cccc(-n2nnnc2SCC(=O)Nc2nc3c(s2)CCCC3)c1 | 0 | 9 | -25 | . | . | .
CCCCNC(=S)NNC(=O)c1ccc(Br)o1 | 0 | 2 | 30* | . | 31* | 3 | BODIPY interf DR=>122
O=C(C[C@@H]1C/C=C\CCCC(=O)OC[C@@H]2CCCN2C1=O)N[C@@H](CO)Cc1ccccc1 | 0 | 4 | 1 | -15 | . | .
O=C(CNc1cccc(Cl)c1)NNC(=S)NCc1ccccc1 | 0 | 4 | 27* | -1 | 32* | -1 | BODIPY interf DR=>122
Cc1cc(C)c2nc(SCC(=O)Nc3ccccc3N3CCOCC3)c(C#N)cc2c1 | 0 | -13 | 6 | 3 | . | .
Cc1ccc(Cn2c([N+](=O)[O-])cnc2C)cc1 | 0 | -1 | 22* | . | 8 | 0
N#Cc1ccc(Cn2nnc(-c3ccc(N4CCOCC4)cc3)n2)cc1 | . | . | 2 | . | . | .
O=C(NCCCn1ccnc1)c1ccc(Cl)cc1 | 0 | 8 | 21* | -1 | -4 | -6
COc1ccc(OC)c(N(CC(=O)NCC2CCCO2)S(=O)(=O)c2ccccc2)c1 (configuration not stated) | 0 | -1 | 12 | . | . | .
CS(=O)(=O)N1CCN(c2ccccc2NC(=O)c2cc3ccccc3o2)CC1 | 0 | -2 | -3 | . | . | .
Cc1cc(C)c2nc(SCC(=O)NCCC3=CCCCC3)cc(C)c2c1 | 0 | -2 | 21* | . | -4 | -7
